Data taken from ChEMBL document CHEMBL3351951, “2-Octadecynoic acid as a dual life stage inhibitor of Plasmodium infections and plasmodial FAS-II enzymes” (Bioorg Med Chem Lett, 2014).
Converted amounts (≈) assume the structure as drawn. The source made the active and inactive calls. The rule behind the calls is not given here.

Assays:
[1] = Inhibition of Plasmodium falciparum FabG
How it was run: (§1)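 Recombinant P. falciparum FAS-II enzymes (FabI, FabZ, FabG) were assayed for inhibition. IC50 values (μg/ml) are the average of at least two independent assays run in duplicate.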

[2] = Inhibition of Plasmodium falciparum FabZ; how it was run: as §1
[3] = system: L6; test: Cytotoxicity against rat L6 cells; type: cell-based
[4] = species on record: Danio rerio; test: Hepatotoxicity in zebrafish larvae during 3 to 6 days of post-fertilization; type: organism-based; settings: in vivo
How it was run: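 Larvae with DsRed-fluorescent livers are exposed from 3 dpf for 3 days, at a range of concentrations up to each compound's maximum tolerated concentration. Vehicle is 1% DMSO, and paracetamol 300 μM is the positive control. At 6 dpf, livers are imaged and scored as normal, reduced fluorescence, reduced size, enlarged or absent.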

[5] = Inhibition of Plasmodium falciparum FabI; how it was run: as §1
[6] = Cytotoxicity against human HuH7 cells assessed as cell viability by Alamar Blue assay; type: cell-based; settings: huh-7
How it was run: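 Host-cell viability was measured in the same P. berghei-infected Huh7 wells. Cells were treated from 2 hpi, and Alamar Blue fluorescence was read at the time of infection analysis (48 hpi). Cell confluency is reported in arbitrary units.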

[7] = system: Plasmodium berghei; test: Antimalarial activity against liver stage of Plasmodium berghei infected in human Huh7 cells assessed as reduction in parasite load treated after 2 hrs of infection for 46 hrs by luciferase assay; type: functional, organism-based; settings: Huh-7, Liver
How it was run: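 Huh7 hepatoma cells infected with luciferase-expressing P. berghei sporozoites. Parasite load measured by luciferase signal at 44 hpi (48 hpi in the figure legend) and expressed as percent of control. IC50 is the average of at least two independent assays run in duplicate.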

[8] = species on record: Danio rerio; test: Hepatotoxicity in zebrafish larvae at 300 uM measured during 3 to 6 days of post-fertilization; type: organism-based; settings: in vivo
How it was run: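 Larvae with DsRed-fluorescent livers were exposed from 3 to 6 dpf; vehicle was 1% DMSO. At 6 dpf, livers were photographed under a stereomicroscope and scored as normal, reduced fluorescence, reduced size, enlarged or absent. Paracetamol 300 μM served as the positive control.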

[9] = system: Plasmodium berghei; test: Antimalarial activity against liver stage of GFP-expressing Plasmodium berghei infected in human Huh7 cells assessed as reduction in parasite load treated after 2 hrs of infection for 46 hrs by confocal microscopy; type: functional, organism-based; settings: Huh-7
How it was run: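 Huh7 hepatoma cells infected with GFP-expressing P. berghei sporozoites. Treated at 2 hpi for 46 h at single fixed concentrations; vehicle DMSO 0.4%. Cells fixed in 4% PFA. Exo-erythrocytic forms immunolabelled with anti-PbHsp70 and an Alexa-488 secondary antibody; nuclei stained with Hoechst. Imaged by confocal microscopy.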

[10] = Critical micelle concentration of the compound in 1X phosphate-buffered saline containing rhodamine 6G at 2.5 x 10^-6 M by spectrophotometry; type: ADME; settings: buffer
[11] = system: Plasmodium falciparum; test: Antimalarial activity against blood stage of multidrug-resistant Plasmodium falciparum K1 after 72 hrs by [3H]hypoxanthine incorporation assay; type: functional, organism-based
How it was run: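 Blood-stage P. falciparum K1 growth is measured by 3H-hypoxanthine incorporation. IC50 is given in μg/ml as the mean of at least two independent assays, each run in duplicate.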

## O=C(O[C@@H]1Cc2c(O)cc(O)cc2O[C@@H]1c1cc(O)c(O)c(O)c1)c1cc(O)c(O)c(O)c1 [EPIGALOCATECHIN GALLATE]
[1]
  IC50: 0.2 µg/mL (≈ 0.436 µM)
[2]
  IC50: 0.03 µg/mL (≈ 0.0654 µM)

## COc1cc([C@@H]2c3cc4c(cc3[C@H](O)[C@H]3COC(=O)[C@H]23)OCO4)cc(OC)c1OC [PODOFILOX]
[3]
  IC50: 0.02 µg/mL (≈ 0.0483 µM)

## CCCCCCCCCCCC#CC(=O)O
[4]
  MTD: 1.2 µM
[1]
  IC50: 5.5 µg/mL (≈ 24.5 µM)
[5]
  IC50: 1.2 µg/mL (≈ 5.35 µM)
[2]
  IC50: 3.5 µg/mL (≈ 15.6 µM)
[6]
  Activity: Non-toxic
[7]
  IC50: 2.87 µg/mL (≈ 12.8 µM)

## CC(=O)Nc1ccc(O)cc1 [ACETAMINOPHEN]
[8]
  Activity: Toxic

## CCCCCCCCCCCCCCCC(=O)O [PALMITIC ACID]
[4]
  MTD: 700 µM
[1]
  IC50: > 100 µg/mL
[5]
  IC50: > 100 µg/mL
[2]
  IC50: > 100 µg/mL
[7]
  IC50: > 25 µg/mL

## Oc1cc(Cl)ccc1Oc1ccc(Cl)cc1Cl [TRICLOSAN]
[5]
  IC50: 0.015 µg/mL (≈ 0.0518 µM)

## CCCCCCCCCCCCCCCC#CC(=O)O
[4]
  MTD: 1 µM
[1]
  IC50: 0.8 µg/mL (≈ 2.85 µM)
[9]
  inhibition: Active
[10]
  CMC: 50 µg/mL
[5]
  IC50: 0.3 µg/mL (≈ 1.07 µM)
[2]
  IC50: 0.28 µg/mL (≈ 0.998 µM)
[11]
  IC50: 6 µg/mL (≈ 21.4 µM)
[6]
  Activity: Non-toxic
[7]
  IC50: 0.34 µg/mL (≈ 1.21 µM)
